Experimental data taken from ChEMBL document CHEMBL3593226, “Discovery of small molecules with vasodilating characteristics and adjustable hydrolytic behavior” (Bioorg Med Chem, 2015).
The source made the active and inactive calls.

How the values were obtained:
[1] = Vasodilating activity in potassium chloride-mediated precontracted guinea pig pulmonary artery compound treated every 45 mins by chart recorder analysis; type: functional, tissue-based, Cavia porcellus
How it was run: (§1)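 Guinea pig aortic or pulmonary artery rings held at 19.6 mN resting tension and precontracted with 90 mM KCl. Compound added cumulatively every 45 min after a control period, with relaxation recorded on a chart recorder. Solvent-only effect subtracted. Mean ± SEM of 3–5 experiments; paired Student's t-test.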

Right cardiac atrium = assay: Chronotropic activity in electrically-stimulated guinea pig right atrium compound treated every 45 mins by chart recorder analysis; type: functional, tissue-based; conditions: Cavia porcellus, 0.75 h
How it was run: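 Isolated guinea pig right atria, resting tension 10.37 mN. After a 30 min control period, compound added cumulatively to the bath until steady state. Rate change recorded on a chart recorder; solvent-only effect subtracted. Stocks in distilled water or DMSO. Mean ± SEM of 4–5 experiments; paired Student's t-test.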

Aorta [2] = assay: Vasodilating activity in potassium chloride-mediated precontracted guinea pig aorta compound treated every 45 mins by chart recorder analysis; type: functional, tissue-based; conditions: Cavia porcellus, 0.75 h; how it was run: as §1
[3] = Inotropic activity in electrically-stimulated guinea pig papillary muscle compound treated every 45 mins by chart recorder analysis; type: functional, tissue-based; conditions: Cavia porcellus, 0.75 h
How it was run: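 Guinea pig papillary muscles driven electrically at 1 Hz, 3 ms pulses, amplitude 10% above threshold; resting tension 3.92 mN. After a 30 min control period, compound added cumulatively until steady state. Contraction force recorded on a chart recorder; solvent-only effect subtracted. Mean ± SEM of 4–5 experiments; paired t-test.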

Ileum = assay: Spasmolytic activity in potassium chloride-mediated precontracted guinea pig terminal ileum compound treated every 45 mins by chart recorder analysis; type: functional, tissue-based; conditions: Cavia porcellus, 0.75 h
How it was run: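 Guinea pig terminal ileum held at 4.9 mN resting tension and precontracted with 60 mM KCl. Compound added cumulatively every 45 min after a control period, with relaxation recorded on a chart recorder. Solvent-only effect subtracted. Stocks in distilled water or DMSO. Mean ± SEM of 3–5 experiments.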

[4] = Half life of the compound in D2O at 20 mg/ml at 20 degC by 1H-NMR spectroscopic analysis; type: physicochemical
How it was run: (§2)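 Compound dissolved in D2O and kept at 20 °C. 1H NMR spectra taken at 1, 3, 5, 7 and 24 h, in triplicate. Compound-to-degradation-product ratio (%) used to follow hydrolysis. Half-life obtained from an equation fitted to the time-course data. Mean ± SEM of three independent experiments.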

[5] = Stability of the compound in D2O assessed as degradation product ratio at 20 mg/ml at 20 degC after 24 hrs by 1H-NMR spectroscopic analysis; type: ADME; how it was run: as §2
Aorta [6] = assay: Vasodilating activity in potassium chloride-mediated precontracted guinea pig aorta at EC50 compound incubated in sealed tube filled with distilled water at room temperature for 24 hrs prior to testing by chart recorder analysis; type: functional, tissue-based; conditions: Cavia porcellus
How it was run: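 Compound dissolved in distilled water and kept sealed at room temperature for 24 h. The solution was then added at a single concentration to guinea pig aortic rings precontracted with 90 mM KCl. Change in contraction force recorded on a chart recorder for 5 min. Mean ± SEM of three experiments.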

[7] = Stability of the compound in D2O assessed as compound remaining at 20 mg/ml at 20 degC after 24 hrs by 1H-NMR spectroscopic analysis; type: physicochemical; conditions: read-out: Stability; how it was run: as §2
Aorta [8] = assay: Vasodilating activity in potassium chloride-mediated precontracted guinea pig aorta at EC50 compound treated every 45 mins by chart recorder analysis in presence of 30 uM KATP channel inhibitor glibenclamide; type: functional
Aorta [9] = assay: Vasodilating activity in potassium chloride-mediated precontracted guinea pig aorta at EC50 compound treated every 45 mins by chart recorder analysis in presence of 100 uM KATP channel inhibitor glibenclamide; type: functional
Aorta [10] = assay: Vasodilating activity in potassium chloride-mediated precontracted guinea pig aorta at EC50 compound treated every 45 mins by chart recorder analysis in presence of 100 uM eNOS inhibitor nitro-L-arginine; type: functional, tissue-based; conditions: Cavia porcellus
[11] = Stability of the compound in D2O at 20 mg/ml at 20 degC measured over 24 hrs by 1H-NMR spectroscopic analysis; type: physicochemical; how it was run: as §2

Compound: CCCCOC(=S)n1ccnc1
- EC50 [1]: 23 µM
- EC50 (Right cardiac atrium): > 100 µM
- EC50 (Aorta [2]): 13 µM
- EC50 [3]: > 100 µM
- EC50 (Ileum): 21 µM

Compound: CCCOC(=S)OCCN(C)C
- EC50 [1]: > 100 µM
- EC50 (Right cardiac atrium): > 100 µM
- EC50 (Aorta [2]): > 100 µM
- EC50 [3]: 58 µM
- EC50 (Ileum): > 100 µM

Compound: CC(C)OC(=O)n1ccnc1
- EC50 [1]: > 100 µM
- EC50 (Right cardiac atrium): > 100 µM
- EC50 (Aorta [2]): > 100 µM
- EC50 [3]: > 100 µM
- EC50 (Ileum): > 100 µM

Compound: CCCCOC(=S)OCCCN(C)C
- EC50 [1]: > 100 µM
- EC50 (Right cardiac atrium): > 100 µM
- EC50 (Aorta [2]): > 100 µM
- EC50 [3]: 4.3 µM
- EC50 (Ileum): 17 µM

Compound: CC(=O)OCCSC(=S)n1ccnc1
- EC50 [1]: 24 µM
- EC50 (Right cardiac atrium): > 100 µM
- EC50 (Aorta [2]): 5.8 µM
- EC50 [3]: 77 µM
- EC50 (Ileum): > 100 µM

Compound: CCCCCCOC(=S)OCCCN(C)C
- EC50 [1]: > 100 µM
- EC50 (Right cardiac atrium): 35 µM
- EC50 (Aorta [2]): > 100 µM
- EC50 [3]: 5.9 µM
- EC50 (Ileum): 16 µM

Compound: CCOC(=O)CCSC(=S)n1ccnc1
- EC50 [1]: 20 µM
- EC50 (Right cardiac atrium): > 100 µM
- EC50 (Aorta [2]): 16 µM
- EC50 [3]: > 100 µM
- EC50 (Ileum): 32 µM

Compound: S=C(OC1CCCC1)n1ccnc1
- EC50 [1]: > 100 µM
- EC50 (Right cardiac atrium): > 100 µM
- EC50 (Aorta [2]): 36 µM
- EC50 [3]: > 100 µM
- EC50 (Ileum): 16 µM

Compound: CCOC(=S)n1ccnc1.Cl
- EC50 [1]: 19 µM
- EC50 (Right cardiac atrium): > 100 µM
- half-life at 20 mg/ml [4]: 6.5 h
- Ratio [5]: 0.35
- EC50 (Aorta [2]): 53 µM
- EC50 [3]: > 100 µM
- Activity (Aorta [6]): inactive
- EC50 (Ileum): 4.8 µM
- remaining at 24 h, 20 mg/ml [7]: 26%

Compound: S=C(SCc1ccccc1)n1ccnc1
- EC50 [1]: 63 µM
- EC50 (Right cardiac atrium): > 100 µM
- EC50 (Aorta [2]): 20 µM
- EC50 [3]: 30 µM
- EC50 (Ileum): 40 µM

Compound: CC(C)OC(=S)n1ccnc1
- EC50 [1]: > 100 µM
- EC50 (Right cardiac atrium): > 100 µM
- EC50 (Aorta [2]): 46 µM
- EC50 [3]: > 100 µM
- EC50 (Ileum): 21 µM

Compound: Cl.S=C(OC1CCCCC1)n1ccnc1
- EC50 [1]: 24 µM
- Activity (Aorta [8]; Cavia porcellus): inactive
- EC50 (Right cardiac atrium): > 100 µM
- Activity (Aorta [9]; Cavia porcellus): inactive
- half-life at 20 mg/ml [4]: 12.3 h
- Ratio [5]: 0.09
- EC50 (Aorta [2]): 14 µM
- EC50 [3]: > 100 µM
- Activity (Aorta [10]): inactive
- Activity (Aorta [6]): inactive
- EC50 (Ileum): > 100 µM
- remaining at 24 h, 20 mg/ml [7]: 8%

Compound: S=C(N1CCCCC1)n1ccnc1
- EC50 [1]: > 100 µM
- EC50 (Right cardiac atrium): > 100 µM
- EC50 (Aorta [2]): > 100 µM
- EC50 [3]: > 100 µM
- EC50 (Ileum): > 100 µM

Compound: CN(C)CCOC(=S)OCCN(C)C
- EC50 [1]: > 100 µM
- EC50 (Right cardiac atrium): > 100 µM
- EC50 (Aorta [2]): > 100 µM
- EC50 [3]: > 100 µM
- EC50 (Ileum): > 100 µM

Compound: CSC(=S)n1c(C)nc2ccccc21
- EC50 [1]: 25 µM
- EC50 (Right cardiac atrium): > 100 µM
- EC50 (Aorta [2]): 23 µM
- EC50 [3]: 56 µM
- EC50 (Ileum): 26 µM

Compound: C[N+](C)(C)CCOC(=S)OCC[N+](C)(C)C
- EC50 [1]: > 100 µM
- EC50 (Right cardiac atrium): > 100 µM
- EC50 (Aorta [2]): > 100 µM
- EC50 [3]: > 100 µM
- EC50 (Ileum): > 100 µM

Compound: COc1ccc(CSC(=S)n2ccnc2)cc1
- EC50 [1]: 24 µM
- EC50 (Right cardiac atrium): > 100 µM
- EC50 (Aorta [2]): 13 µM
- EC50 [3]: > 100 µM
- EC50 (Ileum): > 100 µM

Compound: CCOC(=S)OCCCN(C)C
- EC50 [1]: > 100 µM
- EC50 (Right cardiac atrium): > 100 µM
- EC50 (Aorta [2]): > 100 µM
- EC50 [3]: > 100 µM
- EC50 (Ileum): > 100 µM

Compound: CC(C)CN(CC(C)C)C(=S)n1ccnc1
- EC50 [1]: 26 µM
- EC50 (Right cardiac atrium): 48 µM
- EC50 (Aorta [2]): 14 µM
- EC50 [3]: 6.5 µM
- EC50 (Ileum): 17 µM

Compound: O=C(OC1CCCCC1)n1ccnc1
- EC50 [1]: > 100 µM
- EC50 (Right cardiac atrium): > 100 µM
- EC50 (Aorta [2]): > 100 µM
- EC50 [3]: > 100 µM
- EC50 (Ileum): > 100 µM

Compound: CCCOC(=S)N1CCN(C)CC1
- EC50 [1]: > 100 µM
- EC50 (Right cardiac atrium): > 100 µM
- EC50 (Aorta [2]): > 100 µM
- EC50 [3]: > 100 µM
- EC50 (Ileum): > 100 µM

Compound: CCOC(=S)OCCN(C)C
- EC50 [1]: > 100 µM
- EC50 (Right cardiac atrium): > 100 µM
- EC50 (Aorta [2]): > 100 µM
- EC50 [3]: > 100 µM
- EC50 (Ileum): > 100 µM

Compound: CCCOC(=S)OCCCN(C)C
- EC50 [1]: > 100 µM
- EC50 (Right cardiac atrium): > 100 µM
- EC50 (Aorta [2]): > 100 µM
- EC50 [3]: 37 µM
- EC50 (Ileum): > 100 µM

Compound: CSC(=S)n1ccnc1C
- EC50 [1]: 11 µM
- EC50 (Right cardiac atrium): > 100 µM
- EC50 (Aorta [2]): 6.3 µM
- EC50 [3]: > 100 µM
- EC50 (Ileum): 9.5 µM

Compound: CCOC(=S)N1CCN(C)CC1
- EC50 [1]: > 100 µM
- EC50 (Right cardiac atrium): > 100 µM
- EC50 (Aorta [2]): > 100 µM
- EC50 [3]: > 100 µM
- EC50 (Ileum): > 100 µM

Compound: COc1cc(CSC(=S)n2ccnc2)cc(OC)c1OC
- EC50 [1]: 7.9 µM
- EC50 (Right cardiac atrium): > 100 µM
- EC50 (Aorta [2]): 3 µM
- EC50 [3]: 27 µM
- EC50 (Ileum): 15 µM

Compound: CSC(=S)n1ccnc1.Cl
- EC50 [1]: 6.9 µM
- Stability [11]: Stable
- Activity (Aorta [8]): 50%
- EC50 (Right cardiac atrium): > 100 µM
- Activity (Aorta [9]): 50%
- EC50 (Aorta [2]): 7.8 µM
- EC50 [3]: 78 µM
- EC50 (Ileum): 5.7 µM

Compound: Cc1nccn1C(=S)SCc1ccccc1
- EC50 [1]: 13 µM
- EC50 (Right cardiac atrium): 16 µM
- EC50 (Aorta [2]): 3.4 µM
- EC50 [3]: > 100 µM
- EC50 (Ileum): 16 µM

Compound: CCCOC(=S)n1ccnc1
- EC50 [1]: 100 µM
- EC50 (Right cardiac atrium): > 100 µM
- EC50 (Aorta [2]): 30 µM
- EC50 [3]: > 100 µM
- EC50 (Ileum): 21 µM
